Screens: PubChem, Johns Hopkins Ion Channel Center
TRPC4 block: blocks the mouse TRPC4 cation channel | HEK293 TRPC4beta/mu-opioid, DAMGO-evoked Fluo4 calcium flux; hits give low values | Q9QUQ5 | hit rate 0.39% among 300,000 | B-score at 10 µM;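 active means B-score over 3 SD under the library average, no early fluorescence shift, positive overall ratio signal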
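Assay system: TRPC4beta/mu-opioid receptor HEK293 cell line; compound dosing: single concentration per test compound; detection: Fluo4 Ca2+ flux fluorescence; evaluation: per-well B score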
TRPC6 inhibitor: inhibitors of mouse TRPC6 channel. HEK293-TRPC6, membrane potential dye, ACh-evoked depolarization; hits give low values. AID 2553. hit rate 1.1% among 310,000. B-score at 10 µM;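 active means B-score under library mean minus 3 SD, initial fluorescence not abnormally high, positive integrated signal ratio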;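 further: B-score derived from integrated fluorescence ratio over the kinetic read; more negative B-score means stronger inhibition of depolarization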
TRPC4 PAM: allosterically enhances the mouse TRPC4 cation channel. Q9QUQ5. HEK293 TRPC4beta/mu-opioid, DAMGO EC20, Fluo-4 Ca2+ flux; hits give high values. B-score at 10 µM. hit rate 0.42% among 310,000. AID 2227;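 active means B-score of calcium response area above 5 SD of library B-scores, with initial fluorescence ratio within 5 SD of library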;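 further: B-score of integrated fluorescence ratio over time as area under calcium response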
TRPC6 activator: mouse TRPC6 channel activation; HEK293-TRPC6 membrane potential dye fluorescence; hits give high values; Q61143; hit rate 0.13% among 310,000; B-score at 10 µM;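 active means B-score of the integrated fluorescence ratio above library mean plus 3 SD, and starting fluorescence ratio within library mean plus 5 SD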;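 further: higher score means more depolarization so channel activation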
TRPC4 agonist: opens the mouse TRPC4 cation channel | Q9QUQ5 | HEK293 TRPC4beta/mu-opioid, Fluo4 calcium fluorescence; hits give high values | B-score at 10 µM | hit rate 0.49% among 310,000;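 active means B-score above 5 SD of library B-scores, and initial fluorescence ratio not above library mean plus 5 SD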;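 further: positive B-score marks a calcium rise read as TRPC4 activation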
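System – HEK293 cells stably co-expressing mouse TRPC4beta and mu-opioid receptor · Signal – Fluo4 calcium-sensitive dye fluorescence, kinetic, 1 Hz baseline · Benchmarks – buffer (low) and maximal DAMGO (high) · Read-out – B score of integrated fluorescence ratio per well · Incubation – dye loading 45 min room temperature, 110 s kinetic read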
TRPC4 sel inh 2: second selectivity test of TRPC6 inhibitors: effect on mouse TRPC4; shares compounds with TRPC6 inhibitor; HEK293 TRPC4/MOR, membrane potential dye fluorescence; channel activated by saturating DAMGO dose; inhibition, % at 10 µM; hit rate 42% among 920;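 active means compounds whose fluorescence signal differed from control wells by over 3 SD, either direction, in both duplicate plates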
TRPC4 spec: selectivity of TRPC6 inhibitors: effect on mouse TRPC4; shares compounds with TRPC6 inhibitor; hit rate 61% among 920; HEK293 TRPC4/mu-opioid, membrane potential fluorescence; activity change, negative = inhibition, % at 10 µM; AID 2777;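 active means rise or fall in signal beyond 3 SD of buffer-only wells in both replicate plates, either sign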;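 further: integrated kinetic ratio of fluorescence range over baseline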
HEK293 MPD ctr 2-1: second counter-screen for TRPC6 inhibitors: parental HEK293 cells; shares compounds with TRPC6 inhibitor; hit rate 31% among 920; signal change vs control, % at 10 µM; parental HEK293 membrane potential dye fluorescence; maximal acetylcholine challenge after compound addition;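 active means membrane potential signal moving either way by over 3 SD of the maximum-effect control, in both duplicate plates, meaning non-specific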
HEK293 MPD ctr-1: parental HEK293 nonspecific activity of TRPC6 inhibitors; hit rate 60% among 920; shares compounds with TRPC6 inhibitor; membrane potential signal change, % at 10 µM; parental HEK293 membrane potential dye fluorescence;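 active means membrane potential signal shifting up or down by more than 3 SD of buffer-only wells, on both duplicate plates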
HEK293 MPD ctr-2: parental HEK293 nonspecific activity of TRPC6 modulators; shares compounds with TRPC6 inhibitor; AID 488924; membrane potential dye fluorescence; membrane potential signal change, % at 10 µM; hit rate 51% among 2,400;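 active means membrane potential signal moves up or down beyond 5 SD from buffer-only wells, on both duplicate plates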
HEK293 MPD ctr 2-2: parental HEK293 nonspecific activity of TRPC6 modulators, second screen. shares compounds with TRPC6 inhibitor. membrane potential dye fluorescence; after compound, maximal acetylcholine stimulation. inhibition, % at 10 µM. hit rate 14% among 2,400. AID 488926;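 active means membrane potential signal drops by more than 5 SD from the mean control signal, in both duplicate plates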;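 further: plate controls were acetylcholine ECmax control wells for no effect and buffer only wells for full effect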
TRPC4 ctr mod: selectivity of TRPC6 modulators against mouse TRPC4. HEK293 TRPC4/mu-opioid, membrane potential fluorescence. hit rate 69% among 2,400. percent change from control (negative = decrease, positive = increase), % at 10 µM. shares compounds with TRPC6 inhibitor. AID 488927;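 active means membrane potential signal moved up or down beyond 5 SD of buffer control wells, in both duplicate plates, actives on both sides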;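 further: plate controls were assay buffer wells for no effect and DAMGO maximal-effect wells for full effect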
TRPC4 ctr inh 2: second selectivity test of TRPC6 modulators against mouse TRPC4; HEK293 TRPC4/mu-opioid, membrane potential dye fluorescence; stimulated with maximal-effect DAMGO; hit rate 55% among 2,400; inhibition, % at 10 µM; shares compounds with TRPC6 inhibitor;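 active means drop in membrane potential signal beyond 5 SD of the control wells in both duplicate plates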;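 further: TRPC4 counter screen for TRPC6 hits run under conditions tuned for TRPC6 not TRPC4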
TRPC6 block conf: mouse TRPC6 inhibitor confirmation. inhibition, % at 10 µM. hit rate 43% among 3,300. HEK293-TRPC6, membrane potential dye, ACh-evoked depolarization. shares compounds with TRPC6 inhibitor;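 active means fluorescence ratio falls more than 5 SD below the full-stimulation control mean, in both duplicate runs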;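 further: integrated fluorescence ratio of peak minus minimum over baseline after agonist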
TRPC6 act conf: mouse TRPC6 activator confirmation; HEK293-TRPC6 membrane potential dye fluorescence, FDSS; shares compounds with TRPC6 inhibitor; activation, % at 10 µM; hit rate 11% among 2,800;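 active means ratio signal rise beyond 5 SD above unstimulated control wells' mean, seen in both duplicate runs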;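 further: plate controls were buffer EC0 wells for no effect and acetylcholine ECmax response for full effect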
The depositor's hits bear a star; i = inactive; x = not tested or not shown; + = active, no number. Hits are enriched below; roughly 2.3% of the tested compounds scored in any of these assays.

SMILES | TRPC4 block | TRPC6 inhibitor | TRPC4 PAM | TRPC6 activator | TRPC4 agonist | HEK293 MPD ctr-2 | HEK293 MPD ctr 2-2 | TRPC4 ctr mod | TRPC4 ctr inh 2 | TRPC6 block conf | TRPC6 act conf | others
CCN1CCN(CCn2c(=S)[nH]c3ccccc3c2=O)CC1 | i | -6.3* | i | i | i | i | i | i | i | 41%* | i
COCCCN(C(=O)c1ccccc1F)c1nc(-c2ccc(OC)cc2)cs1 | i | i | i | i | i | x | x | x | x | x | x
O=C(NCc1cc2ccccc2[nH]1)C1CCC(=O)N(CCCN2CCCC2=O)C1 (stereo not given) | i | i | i | i | i | x | x | x | x | x | x
COc1cccc(NC(=S)N(CCCN2CCCC2)Cc2cccn2Cc2ccc(Cl)cc2)c1 | i | -5.3* | i | i | i | i | i | i | 62%* | 48%* | i
c1ccc2c(c1)CCc1ccccc1C2=C1CCNCC1 | i | -7.2* | i | i | i | x | x | x | x | i | i | TRPC4 sel inh 2=60%*;TRPC4 spec=3.8%*;HEK293 MPD ctr 2-1=i;HEK293 MPD ctr-1=2.8%*
Cc1ccc(C)c2[nH]c(=O)c(CN(CCN3CCCC3)C(=O)Nc3cccc(Cl)c3)cc12 | i | -6.8* | i | i | i | i | 67%* | i | 80%* | 60%* | i
C[N+]1(CCCOC(=O)C2(c3ccccc3)CCCC2)CCOCC1 | i | -5.4* | i | i | i | i | i | i | i | i | i
COCCNC(=O)c1ccc(CS(=O)(=O)c2ccc(OC)cc2)o1 | i | i | i | i | i | x | x | x | x | x | x
O=C(N/N=C/c1cc2ccccc2[nH]1)c1ccccc1Cl | i | i | i | i | i | x | x | x | x | x | x
Oc1ccc(CN2CCc3ccccc3C2)c2cccnc12 | -5* | -7.3* | i | i | i | x | x | x | x | i | i | TRPC4 sel inh 2=49%*;TRPC4 spec=2.4%*;HEK293 MPD ctr 2-1=i;HEK293 MPD ctr-1=5.0%*
CCN(CC)CCCOC(=O)C(c1ccccc1)c1ccccc1 | i | -7.2* | i | i | i | x | x | x | x | 61%* | x | TRPC4 sel inh 2=i;TRPC4 spec=9.6%*;HEK293 MPD ctr 2-1=i;HEK293 MPD ctr-1=12%*
Cc1nnsc1Sc1ccccc1C(=O)O | i | i | i | i | i | x | x | x | x | x | x
CCOc1ccccc1Nc1nnc(SC(C)C(=O)Nc2nc(-c3ccccc3)cs2)s1 (stereo not given) | i | i | i | i | i | x | x | x | x | x | x
CC1C/C(=C/c2cccn2C)C(=O)/C(=C/c2cccn2C)C1 (stereo not given) | i | i | i | 79* | i | + | i | 440%* | i | i | 311%*
CCOC(=O)c1ccccc1NC(=O)c1ccc(F)cc1 | i | i | i | i | i | x | x | x | x | x | x
